Experimental data as given in ChEMBL document CHEMBL3822382 (Eur J Med Chem, 2016).
Calls of active or inactive are those of the source. The rule behind the calls is not given here.

How the values were obtained:
[1] = Growth inhibition of human 518A2 cells after 72 hrs by MTT assay; format: functional, cell-based; conditions: 518A2, 72 h
Procedure, shortened: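 5000 cells/well exposed for 72 h to dilution series of 100 µM–5 pM, with DMSO as solvent control. MTT 0.5 mg/mL final for 2 h, absorbance at 570/630 nm. Percentage viable cells taken versus DMSO controls; IC50 from dose–response curves, mean of four independent experiments.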

[2] = Growth inhibition of p53 null human HCT116 cells after 72 hrs by MTT assay; format: functional, cell-based; conditions: HCT-116, 72 h
Procedure, shortened: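 HCT-116 cells, p53 wild-type or p53-/-, seeded at 5000/well and treated 72 h with dilution series (100 µM–5 pM) or DMSO. MTT 0.5 mg/mL for 2 h, absorbance at 570/630 nm. Viability relative to DMSO controls; IC50 from dose–response curves, mean of three independent experiments ± S.D.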

[3] = Cell cycle arrest in human HCT116 cells expressing wild type p53 assessed as accumulation at G2/M phase at 100 nM after 24 hrs by propidium iodide staining-based flow cytometry (reference value: 21%); format: functional; conditions: HCT-116
[4] = Cell cycle arrest in human MCF7/Topo cells assessed as accumulation at S phase at 100 nM after 24 hrs by propidium iodide staining-based flow cytometry (reference value: 16%); format: functional
[5] = Cell cycle arrest in human HCT116 cells expressing wild type p53 assessed as G2/M index ratio at 50 nM after 24 hrs by propidium iodide staining-based flow cytometry relative to control; format: functional; conditions: HCT-116
518A2 = assay: Effect on microtubule structure in human 518A2 cells at 100 nM incubated for 24 hrs by DAPI staining based immunofluorescence microscopic analysis; format: cell-based
Procedure, shortened: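 518A2 cells (25,000/well) on coverslips treated 24 h with 100 nM. Cells fixed in 4% formaldehyde, permeabilized and blocked (Triton X-100/BSA). Stained with mouse anti-alpha-tubulin (37 °C, 1 h) and AlexaFluor-488 secondary; nuclei counterstained with DAPI (1 µg/mL). Imaged by fluorescence microscopy at 400×.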

EA.hy 926 = assay: Antivascular activity in human EAhy926 cells assessed as change in cell morphology from stretched to rounded form at 250 nM after 16 hrs by light microscopic analysis; format: functional, cell-based
Procedure, shortened: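 Ea.hy926 cells (100,000/well) were seeded on Matrigel-coated coverslips and allowed 12 h to form vessel-like networks. Test agent (CA-4 100 nM; indoles 250 nM) or DMSO was then added for 16 h, and networks were documented by light microscopy. Viability was checked by 2 h MTT (0.5 mg/mL) relative to DMSO controls.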

[6] = Cytotoxicity against human EAhy926 cells assessed as cell viability at 250 nM after 16 hrs by MTT assay relative to control; format: cell-based, EA.hy 926; conditions: read-out: Activity
Procedure, shortened: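 Ea.hy926 cells (100,000/well) placed on Matrigel-coated coverslips and left 12 h to form networks, then given 250 nM for 16 h. Viability measured by 2 h incubation with 0.5 mg/mL MTT and formazan absorbance, calculated relative to DMSO controls.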

Chorioallantoic membrane [7] = assay: Antivascular activity in fertilized white leghorn chicken egg chorioallantoic membrane assessed as disruption of preformed blood vessel at 5 nmol after 12 hrs by stereomicroscopic analysis; format: functional, tissue-based; conditions: Gallus gallus
Procedure, shortened: (§1)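 Fertilized white leghorn SPF eggs were incubated to day 5 at 37 °C and 50–60% humidity. A shell window was cut, 6 mm silicon rings were placed on developing CAM vessels, and eggs were incubated another 24 h. Compound (500 μM in PBS; 10 μL = 5 nmol, 20 μL = 10 nmol) or DMSO was pipetted inside the ring. Vessel changes were imaged by stereomicroscope at 0, 12 and 24 h.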

Chorioallantoic membrane [8] = assay: Antivascular activity in fertilized white leghorn chicken egg chorioallantoic membrane assessed as blood vessel hemorrhage at 5 nmol after 12 hrs by stereomicroscopic analysis; format: functional, tissue-based; conditions: Gallus gallus; procedure, shortened: as §1
HT-29 [9] = assay: Cell cycle arrest in combretastatin A-4 resistant human HT-29 cells assessed as accumulation at G1 phase at 100 nM after 24 hrs by propidium iodide staining-based flow cytometry (reference value: 68.1 +/- 0.3%); format: functional
Procedure, shortened: (§2)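 HT-29 cells (200,000/well) were treated 24 h with 100 nM indole, 5 μM CA-4 or DMSO. Cells were trypsinized, fixed in 4% formaldehyde (20 min, RT) and permeabilized in 90% ice-cold methanol (30 min). They were immunostained with anti-phospho-histone H3 (Ser10) (5 μg/mL, 37 °C, 1 h) plus an AlexaFluor-488 secondary, then stained with PI/RNase (30 min, 37 °C). Flow cytometry of 10,000 single cells assigned G1/S/G2/M.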

HT-29 [10] = assay: Cell cycle arrest in combretastatin A-4 resistant human HT-29 cells assessed as accumulation at S phase at 100 nM after 24 hrs by propidium iodide staining-based flow cytometry (reference value: 13.7 +/- 0.3%); format: functional; procedure, shortened: as §2
HT-29 [11] = assay: Cell cycle arrest in combretastatin A-4 resistant human HT-29 cells assessed as accumulation at S phase at 50 nM after 24 hrs by propidium iodide staining-based flow cytometry (reference value: 13.7 +/- 0.3%); format: functional
HT-29 [12] = assay: Cell cycle arrest in combretastatin A-4 resistant human HT-29 cells assessed as accumulation at G2 phase at 100 nM after 24 hrs by propidium iodide staining-based flow cytometry (reference value: 15.6 +/- 0.1%); format: functional; procedure, shortened: as §2
[13] = Cell cycle arrest in human 518A2 cells assessed as accumulation at subG1 phase at 100 nM after 24 hrs by propidium iodide staining-based flow cytometry (reference value: 3.8%); format: functional
[14] = Cell cycle arrest in human 518A2 cells assessed as accumulation at S phase at 100 nM after 24 hrs by propidium iodide staining-based flow cytometry (reference value: 20.4%); format: functional
[15] = Cell cycle arrest in human 518A2 cells assessed as G2/M index ratio at 100 nM after 24 hrs by propidium iodide staining-based flow cytometry relative to control; format: functional
HT-29 [16] = assay: Antivascular activity against in combretastatin A-4 resistant human HT-29 cells xenografted in fertilized white leghorn chicken egg chorioallantoic membrane assessed as blood vessel hemorrhage at 5 nmol after 24 hrs by hematoxylin and eosin staining based stereomicroscopic analysis; format: functional, cell-based
Procedure, shortened: (§3)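 Pellets of 1 × 10⁶ HT-29 cells in 10 μL of 1:1 matrigel/serum-free RPMI (gelled 30 min, 37 °C) were placed on the CAM of fertilized eggs and left 48 h. Then 100 μL of a 50 μM PBS dilution (5 nmol) was pipetted outside a silicon ring around the pellet; DMSO served as control. After 24 h, stereomicroscopy was done, and micro-xenografts were explanted, formalin-fixed, paraffin-embedded and HE-stained.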

HT-29 [17] = assay: Antivascular activity against in combretastatin A-4 resistant human HT-29 cells xenografted in fertilized white leghorn chicken egg chorioallantoic membrane assessed as retraction of tumor cells at 5 nmol after 24 hrs by hematoxylin and eosin staining based stereomicroscopic analysis; format: functional, cell-based; procedure, shortened: as §3
1411HP = assay: Vascular disrupting activity against multidrug resistant human 1411HP cells xenografted in athymic nude mouse assessed as disruption of blood vessel at 100 mg/kg, ip after 24 hrs by hematoxylin and eosin staining based microscopic analysis; format: functional, organism-based
Procedure, shortened: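 Athymic nude mice carried subcutaneous flank xenografts from 8 million cells. A single intraperitoneal dose of 100 mg/kg was given. After 24 h tumors were explanted, fixed in 5% formalin, paraffin-embedded and HE-stained for microscopic examination of vessels, hemorrhage and necrosis.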

Row | SMILES | IC50 [1] | IC50 [2] | Activity [3] | Activity [4] | Ratio [5] | Activity (518A2) | Activity (EA.hy 926) | viability at 16 h, 0.25 µM [6] | Activity (Chorioallantoic membrane [7]) | Activity (Chorioallantoic membrane [8]) | Activity (HT-29 [9]) | Activity (HT-29 [10]) | Activity (HT-29 [11]) | Activity (HT-29 [12]) | Activity [13] | Activity [14] | Ratio [15] | Activity (HT-29 [16]) | Activity (HT-29 [17]) | Activity (1411HP)
1 | COc1cc(-c2ncn(C)c2-c2ccc3c(c2)c(Cl)cn3C)cc(OC)c1OC | 18.2 nM | 26.2 nM | 50.5% | 9.9% | 0.9 | inactive | Active | > 90% | Active | Active | – | – | – | – | – | – | – | – | – | –
2 | COc1cc(-c2ncn(C)c2-c2ccc3c(c2)c(Cl)cn3C)cc(Br)c1OC.Cl | 28.2 nM | 21.3 nM | 59.7% | 8.6% | 0.9 | – | Active | > 90% | – | – | 12% | 8% | 13.5% | 4.6% | 7.4% | 17.8% | 1.5 | Active | Active | Active
